Data on 39 compounds can be found in ChEMBL document CHEMBL1138335, “New N-arachidonoylserotonin analogues with potential "dual" mechanism of action against pain” (J Med Chem, 2007).

The target in experiment [1] is T1, Fatty-acid amide hydrolase 1 (Rattus norvegicus, UniProt P97612).
T1 sequence (P97612 whole entry): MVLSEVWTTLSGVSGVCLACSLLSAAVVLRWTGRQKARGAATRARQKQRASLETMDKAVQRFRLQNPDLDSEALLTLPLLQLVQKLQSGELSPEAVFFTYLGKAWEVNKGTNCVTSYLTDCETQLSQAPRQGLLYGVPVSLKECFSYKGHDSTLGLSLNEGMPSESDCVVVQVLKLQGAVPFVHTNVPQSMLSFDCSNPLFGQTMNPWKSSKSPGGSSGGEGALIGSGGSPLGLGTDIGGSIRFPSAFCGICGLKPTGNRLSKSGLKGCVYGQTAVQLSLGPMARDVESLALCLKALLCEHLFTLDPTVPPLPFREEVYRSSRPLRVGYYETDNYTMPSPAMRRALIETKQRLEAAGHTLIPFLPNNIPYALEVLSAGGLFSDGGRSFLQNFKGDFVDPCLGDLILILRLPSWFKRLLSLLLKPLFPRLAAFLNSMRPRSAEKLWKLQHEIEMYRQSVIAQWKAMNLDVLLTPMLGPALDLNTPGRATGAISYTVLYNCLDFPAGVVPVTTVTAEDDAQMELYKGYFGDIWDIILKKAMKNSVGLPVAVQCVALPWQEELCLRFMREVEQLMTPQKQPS
Put plainly: Inhibition of rat brain FAAH assessed by measuring [14C]anandamide hydrolysis after 30 mins.

For experiment [2], the target named is Transient receptor potential cation channel subfamily V member 1 (Homo sapiens, UniProt Q8NER1). Description: Antagonist activity at human recombinant TRPV1 receptor expressed in HEK293 cells assessed as inhibition of capsaicin-induced intracellular calcium elevation. It is filed as functional, cell-based. The essentials: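 Stably transfected HEK293 cells grown in MEM with nonessential amino acids, 10% FCS, 0.2 mM glutamine, 37 °C. Plated on poly-L-lysine a day before. Loaded 2 h at 25 °C with 4 µM Fluo-3 AM, washed, trypsinized, resuspended in Tyrode pH 7.4.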
A general note: Calcium flux is commonly read through the fluorescence of an indicator in the cells.

Experiment [3] concerns the target T2, Fatty-acid amide hydrolase 1 (Rattus norvegicus) (UniProt P97612).
T2 sequence (whole entry): T1 sequence (P97612 whole entry)
To be noted: at 50 µM.

Another experiment has as its system RBL-2H3. Description: Inhibition of anandamide uptake in RBL-2H3 cells upto 25 uM after 5 mins by anandamide membrane transport assay. It is filed as functional, cell-based. To be noted: Rattus norvegicus.
For a further experiment, the system named is Mus musculus. Put plainly: Antinociceptive activity in ip dosed mouse assessed as inhibition of formalin-induced hyperalgesia. It is filed as functional, organism-based. The essentials:
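Mice given compound ip 15 min before 1.25% formalin into the dorsal hind paw (n = 8–10 per group). Doses were 0.3–5 or 1–10 mg/kg. Some groups also got AM251 or AM630 (3 mg/kg ip) or I-RTX (0.1–0.2 mg/kg ip) 5 min earlier. Lifting, licking, flinching and similar behaviour timed every 5 min for 60 min. IC50 estimated at 40 min post-formalin.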

Calls of active or inactive are those of the source. The rule behind the calls is not given here.

Transient receptor potential cation channel subfamily V member 1, sequence (Q8NER1 whole entry): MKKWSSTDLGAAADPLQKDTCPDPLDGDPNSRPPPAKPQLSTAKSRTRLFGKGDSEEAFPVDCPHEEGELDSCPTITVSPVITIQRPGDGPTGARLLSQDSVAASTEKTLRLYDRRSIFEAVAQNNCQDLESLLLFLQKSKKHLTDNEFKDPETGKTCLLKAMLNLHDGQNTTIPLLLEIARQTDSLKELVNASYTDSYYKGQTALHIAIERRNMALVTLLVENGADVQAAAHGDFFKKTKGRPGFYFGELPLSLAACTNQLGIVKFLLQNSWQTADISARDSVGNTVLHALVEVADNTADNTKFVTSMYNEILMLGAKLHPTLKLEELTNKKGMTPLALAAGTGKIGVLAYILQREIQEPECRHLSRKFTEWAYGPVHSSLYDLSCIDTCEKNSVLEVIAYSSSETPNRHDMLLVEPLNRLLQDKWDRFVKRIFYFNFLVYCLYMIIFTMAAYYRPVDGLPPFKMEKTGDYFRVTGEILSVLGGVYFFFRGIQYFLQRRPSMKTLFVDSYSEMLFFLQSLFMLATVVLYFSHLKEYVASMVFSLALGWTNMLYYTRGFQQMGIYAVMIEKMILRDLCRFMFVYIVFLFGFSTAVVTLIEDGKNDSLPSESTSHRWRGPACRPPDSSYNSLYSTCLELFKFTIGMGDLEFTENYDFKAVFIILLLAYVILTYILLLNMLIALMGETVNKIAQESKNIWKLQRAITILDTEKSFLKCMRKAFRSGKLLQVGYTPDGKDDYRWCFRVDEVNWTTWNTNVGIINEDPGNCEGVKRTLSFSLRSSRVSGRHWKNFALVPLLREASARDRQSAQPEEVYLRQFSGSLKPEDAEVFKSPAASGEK

`O=C(NCCc1ccc(Cl)cc1)NCCc1c[nH]c2ccc(O)cc12`: the values for the IC50 in experiment [1] and in experiment [2] were more than 50 µM and more than 10 µM, respectively.
Take `CC(C)(C)c1ccc(CNC(=O)NCCc2c[nH]c3ccc(O)cc23)cc1`: the IC50 in experiment [1] stood at 50 µM; in experiment [2], 3.8 µM.
The corresponding values for `O=C(CCCCCCc1ccccc1)NCCc1c[nH]c2ccc(O)cc12` are more than 50 µM and 9.12 µM.
The like results for `CCCCC/C=C\C/C=C\CCCCCCCCOC(=O)NCCc1c[nH]c2ccc(O)cc12` were, in that order, more than 50 µM and more than 10 µM.
With `O=C(NCCc1ccc(-c2ccccc2)cc1)NCCc1c[nH]c2ccc(O)cc12`, the figures for the IC50 in experiment [1] and in experiment [2] were more than 50 µM and more than 10 µM, respectively.
The like results for `CCCCC/C=C\C/C=C\CCCCCCCC(=O)NCCc1c[nH]c2ccc(O)cc12` were, in that order, 30 µM and 1.82 µM.
The like results for `O=C(NCCc1c[nH]c2ccc(O)cc12)Oc1cccc(Cl)c1` were, in that order, 1.9 µM and more than 10 µM.
The corresponding values for `O=C(CCCCCCCc1ccccc1)NCCc1c[nH]c2ccc(O)cc12` are 34 µM and 2.13 µM.
`C=C(C)[C@]12C[C@@H](C)[C@@]34O[C@](Cc5ccccc5)(O[C@@H]1[C@@H]3C=C(COC(=O)Cc1cc(I)c(O)c(OC)c1)C[C@]1(O)C(=O)C(C)=C[C@@H]41)O2`: the inhibition (usually the share of the control response that was lost under treatment) in experiment [3] was less than 10%.
Consider `CCCCCc1cccc(-c2cccc(CCCC(=O)NCCc3c[nH]c4ccc(O)cc34)c2)c1`, for which the IC50 was 50 µM in experiment [1] and more than 10 µM in experiment [2].
Consider `O=C(NCCc1c[nH]c2ccc(O)cc12)Oc1cccc(C(F)(F)F)c1`, for which the IC50 was 2.2 µM in experiment [1] and more than 10 µM in experiment [2].
The corresponding values for `O=C(NCCc1c[nH]c2ccc(O)cc12)Oc1ccc(Cl)cc1` are 6.8 µM and more than 10 µM.
On to `CC(C)(C)c1ccc(OC(=O)NCCc2c[nH]c3ccc(O)cc23)cc1`, for which the IC50 is more than 10 µM in experiment [1] and 5.25 µM in experiment [2].
Regarding `O=C(NCCc1c[nH]c2ccc(O)cc12)Oc1cccc(-c2ccccc2)c1`, the result in the experiment with RBL-2H3 was inactive. The figures for the IC50 (in experiment [1]; in the experiment on Mus musculus; in experiment [2]) were 0.5 µM, 4 mg/kg and more than 10 µM, respectively.
For `CC/C=C\C/C=C\C/C=C\CCCCCCCC(=O)NCCc1c[nH]c2ccc(O)cc12`, the IC50 in experiment [1] was 10 µM; in experiment [2], 0.47 µM.
Regarding `CC(C)(C)c1cccc(OC(=O)NCCc2c[nH]c3ccc(O)cc23)c1`, the IC50 in experiment [1] was 3.7 µM; in experiment [2], more than 10 µM.
`O=C(NCCc1c[nH]c2ccc(O)cc12)Oc1ccc(OCc2ccccc2)cc1`: the result with RBL-2H3 was inactive. For the same compound, the IC50 in experiment [1] is 1.17 µM; in experiment [2] it was more than 10 µM.
As to `O=C(NCCc1ccccc1)NCCc1c[nH]c2ccc(O)cc12`, the IC50 in experiment [1] was more than 50 µM; in experiment [2], more than 10 µM.
Take `O=C(NCCc1ccc(Oc2ccccc2)cc1)NCCc1c[nH]c2ccc(O)cc12`: the IC50 is more than 50 µM in experiment [1] and more than 10 µM in experiment [2].
The corresponding values for `CCCCC/C=C\C/C=C\C/C=C\CCCCC(=O)NCCc1c[nH]c2ccc(O)cc12` are 10 µM and 0.95 µM.
With `CCCCC/C=C\C/C=C\C/C=C\C/C=C\CCCC(=O)NCCc1c[nH]c2ccc(O)cc12`, the IC50 in experiment [1] worked out at 8 µM; in the experiment with Mus musculus it was 0.5 mg/kg; in experiment [2], 0.27 µM.
As for `CCCCC/C=C\C/C=C\C/C=C\CCCCCOC(=O)NCCc1c[nH]c2ccc(O)cc12`, the IC50 is more than 50 µM in experiment [1] and more than 10 µM in experiment [2].
The like results for `O=C(NCCc1c[nH]c2ccc(O)cc12)Oc1cccc(I)c1` were, in that order, 1.8 µM and more than 10 µM.
The like results for `CCCCCc1cccc(NC(=O)NCCc2c[nH]c3ccc(O)cc23)c1` were, in that order, more than 50 µM and 2.63 µM.
The like results for `CCCCCCCC/C=C\CCCCCCCC(=O)NCCc1c[nH]c2ccc(O)cc12` were, in that order, more than 50 µM and 2.57 µM.
Turning to `O=C(CCCCCCCCc1ccccc1)NCCc1c[nH]c2ccc(O)cc12`, the IC50 in experiment [1] was 30 µM; in experiment [2], 0.68 µM.
The corresponding values for `CCCCC/C=C\C/C=C\C/C=C\C/C=C\CCCCOC(=O)NCCc1c[nH]c2ccc(O)cc12` are more than 50 µM and 2.82 µM.
Take `O=C(NCCc1c[nH]c2ccc(O)cc12)Oc1ccc2ccccc2c1`: the outcome in the experiment with RBL-2H3 was inactive. In addition, the IC50 in experiment [1] is 10 µM; in experiment [2] it was more than 10 µM.
In the case of `O=C(CCCCC1CCSS1)NCCc1c[nH]c2ccc(O)cc12` (racemic), the IC50 in experiment [1] was more than 50 µM; in experiment [2], more than 10 µM.
For the compound `CCCCCCCCCCCC(=O)NCCc1c[nH]c2ccc(O)cc12`, the IC50 was more than 50 µM in experiment [1] and 0.74 µM in experiment [2].
Turning to `CCCCCc1cccc(CC(=O)NCCc2c[nH]c3ccc(O)cc23)c1`, the IC50 in experiment [1] is more than 50 µM; in experiment [2], 0.24 µM.
As for `O=C(Cc1cccc(-c2ccccc2)c1)NCCc1c[nH]c2ccc(O)cc12`, the IC50 in experiment [1] was more than 50 µM; in the experiment with Mus musculus, 5 mg/kg; in experiment [2], 0.43 µM.
Take `CC/C=C\C/C=C\C/C=C\CCCCCCCCOC(=O)NCCc1c[nH]c2ccc(O)cc12`: the IC50 is more than 50 µM in experiment [1] and more than 10 µM in experiment [2].
The corresponding values for `O=C(NCCc1c[nH]c2ccc(O)cc12)Oc1ccc(I)cc1` are 5 µM and more than 10 µM.
The like results for `O=C(NCCc1c[nH]c2ccc(O)cc12)Nc1cccc(-c2ccccc2)c1` were, in that order, more than 50 µM and 0.72 µM.
With `CCCCCc1ccc2ccc(CCCC(=O)NCCc3c[nH]c4ccc(O)cc34)cc2c1`, the IC50 was 50 µM in experiment [1] and more than 10 µM in experiment [2].
The corresponding values for `CCCCCCCCCCC(=O)NCCc1c[nH]c2ccc(O)cc12` are more than 50 µM and 0.76 µM.
Take `CCCCCc1cccc(OC(=O)NCCc2c[nH]c3ccc(O)cc23)c1`: the result in the experiment with RBL-2H3 was inactive. Also, the IC50 worked out at 3.6 µM in experiment [1] and 2.4 µM in experiment [2].
As for `O=C(NCCc1c[nH]c2ccc(O)cc12)Oc1ccc(C(F)(F)F)cc1`, the IC50 was 6.4 µM in experiment [1] and more than 10 µM in experiment [2].
